Experimental data reported in ChEMBL document CHEMBL2093137, “WHO-TDR NTD Screening”.
Converted amounts (≈) assume the structure as drawn.

Tests used:
[1] = system: Schistosoma mansoni; assay: WHO-TDR: Schistosomiasis; assay type: functional; parameters: concentration or dose not given beside the values
In short: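 Percent inhibition and IC50 describe activity against whole Schistosoma mansoni worms of the Puerto Rican strain, tested as larvae and/or adults. The compounds screened were a diverse set of 10,000 from Life Chemicals, filtered for drug-likeness and reactive groups. Testing followed previously published standard procedures, with a reference drug as positive control.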

[2] = WHO-TDR: Cytotoxicity; assay type: toxicity, cell-based; conditions: human, MRC5 cells
[3] = system: Brugia malayi; assay: WHO-TDR: Lymphatic Filariasis; assay type: functional; parameters: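 tested at 10 µM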
In short: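 The screening set was a 10,000-compound diverse library from Life Chemicals, filtered for drug-likeness and for reactive groups. It was run against Brugia malayi microfilariae as whole organisms, using previously published standard procedures. Reference drugs acted as positive controls, and activity is reported both as percent inhibition and as IC50.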

[4] = system: Leishmania infantum; assay: WHO-TDR: Leishmaniasis; assay type: functional, organism-based, Mus musculus; conditions: Macrophage
In short: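 Antiparasitic potency, reported as IC50, was measured against intracellular Leishmania infantum amastigotes. The parasite strain was MHOM/MA(BE)/67, and murine peritoneal macrophages served as host cells for the screen of a 10,000-compound diverse library from Life Chemicals.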

[5] = system: Trypanosoma cruzi; assay: WHO-TDR: Chagas disease; assay type: functional, organism-based, Homo sapiens; conditions: MRC5
In short: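 Following previously published standard procedures, with a reference drug as positive control, a whole-organism assay was run on Trypanosoma cruzi Tulahuen CL2 beta-galactosidase strain amastigotes inside MRC-5SV2 human lung fibroblast host cells. The 10,000 compounds tested formed a diverse Life Chemicals library filtered for drug-likeness and reactive groups. Results are expressed as IC50 for antiparasitic potency.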

[6] = system: Plasmodium falciparum K1; assay: WHO-TDR: Malaria; assay type: functional, organism-based, Homo sapiens; conditions: Erythrocyte
In short: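 Antiplasmodial potency, expressed as IC50, was measured in a whole-organism assay on intra-erythrocytic Plasmodium falciparum K1 in human red blood cells. The screened library held 10,000 diverse compounds from Life Chemicals.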

[7] = system: Onchocerca ochengi; assay: WHO-TDR: Onchocerciasis; assay type: functional; parameters: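 at 12.5 µM on microfilariae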
In short: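 Percent inhibition and IC50 describe activity against microfilariae of Onchocerca ochengi or Onchocerca lienalis, used as animal-pathogen substitutes for the human parasite. The compounds tested made up a 10,000-member diverse library from Life Chemicals.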

[8] = system: Trypanosoma brucei brucei; assay: WHO-TDR: Human African Trypanosomiasis (HAT); assay type: functional, organism-based; conditions: Squib-427
In short: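 Antiparasitic potency is reported as IC50. The screen covered 10,000 compounds from a diverse Life Chemicals library, filtered for drug-likeness and reactive groups, tested on whole bloodstream-form Trypanosoma brucei of the Squib 427 strain.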

| Structure (SMILES) | IC50 [4] [µg/mL] | IC50 [6] [µg/mL] | IC50 [8] [µg/mL] | % Inhibition [1] [%] | IC50 [2] [µg/mL] | % Inhibition [3] [%] | IC50 [5] [µg/mL] | % Inhibition [7] [%] |
| --- | --- | --- | --- | --- | --- | --- | --- | --- |
| CC(=O)c1sc(NC(=O)C2CCCCN2S(C)(=O)=O)nc1-c1ccccc1 (stereo not given) | > 12.2 | > 12.2 | 3.12 (≈ 7.67 µM) | 0 | > 12.2 | 0 | 4.06 (≈ 9.97 µM) | 100 |
| CS(=O)(=O)N1CCCCC1C(=O)Nc1nc(-c2nc3ccccc3s2)cs1 (stereo not given) | > 12.7 | > 12.7 | > 12.7 | 0 | > 12.7 | 0 | > 12.7 | 100 |
| CCOC(=O)c1sc(NC(=O)C2CCCCN2S(C)(=O)=O)cc1C (stereo not given) | > 11.2 | > 11.2 | 3.82 (≈ 10.2 µM) | 0 | > 11.2 | 0 | 3.69 (≈ 9.86 µM) | 100 |
| CS(=O)(=O)N1CCCCC1C(=O)Nc1nc2c(Cl)c(Cl)ccc2s1 (stereo not given) | > 12.2 | > 12.2 | > 12.2 | 0 | > 12.2 | 0 | > 12.2 | 100 |
| CCc1cccc2sc(NC(=O)C3CCCCN3S(C)(=O)=O)nc12 (stereo not given) | > 11 | > 11 | 3.09 (≈ 8.4 µM) | 0 | > 11 | 0 | 3.8 (≈ 10.3 µM) | 100 |
| CCOC(=O)c1sc(NC(=O)C2CCCN2S(C)(=O)=O)nc1-c1ccccc1 (stereo not given) | > 12.7 | > 12.7 | > 12.7 | 0 | > 12.7 | 0 | > 12.7 | 100 |
| O=C(Nc1ccc(SCC(=O)N2CCc3ccccc32)nn1)c1ccccc1F | 0.397 (≈ 0.972 µM) | > 12.3 | > 12.3 | 0 | > 12.3 | 0 | > 12.3 | 0 |
| O=C(CSc1ccc(NC(=O)c2ccco2)nn1)Nc1ccccc1C(F)(F)F | > 12.7 | > 12.7 | > 12.7 | 0 | > 12.7 | 0 | > 12.7 | 100 |
| CCCc1nnc(NC(=O)CSc2ccc(NC(=O)c3cccs3)nn2)s1 | 0.408 (≈ 0.97 µM) | > 12.6 | > 12.6 | 0 | > 12.6 | 0 | > 12.6 | 0 |
| O=C(NCCNC(=O)c1cccc(Cl)c1)c1ccc(NC(=O)c2ccc(F)cc2)cc1 | 0.427 (≈ 0.971 µM) | > 13.2 | > 13.2 | 0 | > 13.2 | 0 | > 13.2 | 0 |
| COc1ccc(C(=O)C2C(=O)N(c3ccccc3)N=C2C)c(OC)c1 (stereo not given) | > 10.2 | > 10.2 | > 10.2 | 0 | > 10.2 | 0 | > 10.2 | 100 |
| O=C(c1ccc2c(c1)OCO2)C1C(=O)N(c2ccccc2)N=C1c1ccccc1 (stereo not given) | > 11.5 | > 11.5 | 3.32 (≈ 8.63 µM) | 0 | 6.6 (≈ 17.2 µM) | 0 | > 11.5 | 100 |
| O=C(c1ccc(Br)o1)C1C(=O)N(c2ccccc2)N=C1c1ccccc1 (stereo not given) | > 12.3 | > 12.3 | 4.44 (≈ 10.8 µM) | 0 | > 12.3 | 0 | 5.34 (≈ 13.1 µM) | 100 |
| Cc1ccnc(Nc2ccc(NCCNC(=O)c3cccc(C(F)(F)F)c3)nn2)c1 | > 12.5 | 1.48 (≈ 3.56 µM) | > 12.5 | 0 | 9.41 (≈ 22.6 µM) | 0 | > 12.5 | 100 |
| COc1cccc(NC(=O)NCCNc2ccc(Nc3cc(C)ccn3)nn2)c1 | > 11.8 | 9.93 (≈ 25.2 µM) | 3.82 (≈ 9.71 µM) | 0 | > 11.8 | 25 | > 11.8 | 100 |

More lines, main results first:

| IC50 [4] [µg/mL] | IC50 [6] [µg/mL] | IC50 [8] [µg/mL] | Structure (SMILES) | % Inhibition [1] [%] | IC50 [2] [µg/mL] | % Inhibition [3] [%] | IC50 [5] [µg/mL] | % Inhibition [7] [%] |
| --- | --- | --- | --- | --- | --- | --- | --- | --- |
| > 12.5 | > 12.5 | > 12.5 | O=C(COc1ccc(Cl)cc1)NCCCn1nc(-c2ccc(F)cc2)ccc1=O | 16.7 | > 12.5 | 0 | > 12.5 | 100 |
| > 11.5 | > 11.5 | 5.4 (≈ 14.1 µM) | CS(=O)(=O)N1CCCCC1C(=O)Nc1nc(-c2ccc(F)cc2)cs1 (stereo not given) | 0 | > 11.5 | 0 | 3.82 (≈ 9.95 µM) | 100 |
| > 11.8 | 3.6 (≈ 9.18 µM) | > 11.8 | CS(=O)(=O)N1CCCC1C(=O)Nc1nc(-c2ccc(Cl)s2)cs1 (stereo not given) | 0 | > 11.8 | 0 | > 11.8 | 100 |
| > 11.9 | > 11.9 | > 11.9 | COc1ccc(-c2ccc(=O)n(CCCNC(=O)Cc3ccc(F)cc3)n2)cc1 | 0 | 11.3 (≈ 28.7 µM) | 0 | > 11.9 | 100 |
| > 12.7 | > 12.7 | > 12.7 | Cc1ccc(-c2ccc(=O)n(CCCNS(=O)(=O)c3ccc(Cl)s3)n2)cc1 | 0 | 5.29 (≈ 12.5 µM) | 0 | > 12.7 | 100 |
| > 12.7 | > 12.7 | 4.24 (≈ 10 µM) | O=c1ccc(-c2ccc(F)cc2)nn1CCCNS(=O)(=O)c1cc(F)ccc1F | 0 | 3.28 (≈ 7.74 µM) | 0 | > 12.7 | 100 |
| > 12.4 | 6.97 (≈ 16.9 µM) | 5.43 (≈ 13.1 µM) | O=c1ccc(-c2ccc(F)cc2)nn1CCCNS(=O)(=O)/C=C/c1ccccc1 | 0 | 6.58 (≈ 15.9 µM) | 0 | > 12.4 | 100 |
| > 12.9 | > 12.9 | > 12.9 | COc1cc(C)ccc1S(=O)(=O)NCCCn1nc(-c2ccc(F)cc2)ccc1=O | 0 | 10 (≈ 23.2 µM) | 0 | > 12.9 | 100 |
| > 11.7 | > 11.7 | > 11.7 | O=C(CSc1ccc(NC(=O)c2cccs2)nn1)c1ccc(Cl)cc1 | 0 | 3.14 (≈ 8.05 µM) | 0 | > 11.7 | 100 |
| 0.371 (≈ 0.97 µM) | > 11.5 | > 11.5 | CCCCC1CCC(C(=O)NCCn2nc(-c3ccncc3)ccc2=O)CC1 (stereo not given) | 0 | 11 (≈ 28.7 µM) | 0 | 6.12 (≈ 16 µM) | 0 |
| > 12.3 | > 12.3 | > 12.3 | O=c1ccc(-c2ccncc2)nn1CCNS(=O)(=O)c1ccc2c(c1)CCCC2 | 0 | > 12.3 | 0 | > 12.3 | 100 |
| > 13.2 | 5.95 (≈ 13.6 µM) | 7.53 (≈ 17.2 µM) | O=C(CC(c1ccccc1)c1ccccc1)NCCCn1nc(-c2ccncc2)ccc1=O | 0 | > 13.2 | 0 | 5.91 (≈ 13.5 µM) | 100 |
| > 12.7 | > 12.7 | > 12.7 | O=c1ccc(-c2ccncc2)nn1CCCNS(=O)(=O)c1ccc2c(c1)CCCC2 | 0 | > 12.7 | 0 | 4.77 (≈ 11.2 µM) | 100 |
| > 12 | 5.9 (≈ 14.7 µM) | 4.09 (≈ 10.2 µM) | Cc1ccnc(Nc2ccc(NCCNC(=O)c3ccc(F)cc3Cl)nn2)c1 | 0 | > 12 | 25 | > 12 | 100 |
| > 11.4 | > 11.4 | > 11.4 | Cc1ccnc(Nc2ccc(NCCNC(=O)Nc3ccc(F)cc3)nn2)c1 | 0 | > 11.4 | 0 | > 11.4 | 100 |
